The assay has as its system Mycobacterium tuberculosis. The assay is described as follows: Antimycobacterial activity against multidrug-resistant Mycobacterium tuberculosis H37Rv after 28 days by agar dilution method. Format: functional. The settings on record: 672 h. Put shortly:
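Agar dilution on Middlebrook 7H11 agar with OADC, run in duplicate at pH 7.4. The clinical isolate was resistant to isoniazid, rifampicin, ethambutol and ciprofloxacin. Inoculum from fresh slants was set to 1 mg/mL wet weight in 0.05% Tween 80 saline, diluted 10^-2 to about 10⁷ cfu/mL, and spotted onto 10-fold serial drug dilutions. Incubated at 37 °C and read at 28 days. MIC is the lowest concentration giving complete (99%) growth inhibition.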

Values after ≈ are worked out from the molar mass of the structure shown. Bounds are passed on as bounds.

For orientation: MIC means the smallest concentration in the dilution series that meets the test's criterion for growth inhibition. A lower MIC goes with a more susceptible organism. `COc1ccc(-c2nc3ccccc3c(-c3ccccc3)c2Sc2nnnn2-c2ccccc2)cc1` returned an MIC of 51.2 µM (≈ 25 µg/mL).

On to `Cc1ccc(-c2nc3ccccc3c(-c3ccccc3)c2Sc2nnc(C)s2)cc1`, for which the MIC is 29.4 µM (≈ 12.5 µg/mL). Compared with the last compound, the MIC is about 1.7-fold lower.

`Brc1ccc(-c2nc3ccccc3c(-c3ccccc3)c2Sc2nc3ccccc3s2)cc1` yielded an MIC of 5.9 µM (≈ 3.1 µg/mL).

The compound `COc1ccc(-c2nc3ccccc3c(-c3ccccc3)c2Sc2nnc(C)s2)cc1` displayed an MIC of 28.3 µM (≈ 12.5 µg/mL).

`CC[C@@H](CO)NCCN[C@@H](CC)CO` [ETHAMBUTOL] came in with an MIC of 7.6 µM (≈ 1.55 µg/mL).

For `NNC(=O)c1ccncc1` [ISONIAZID], the MIC came to 0.4 µM (≈ 0.0549 µg/mL).

Take `Brc1ccc(-c2nc3ccccc3c(-c3ccccc3)c2Sc2nnnn2-c2ccccc2)cc1`: the MIC amounted to 23.3 µM (≈ 12.5 µg/mL).

In turn, `Cc1ccc(-c2nc3ccccc3c(-c3ccccc3)c2Sc2nc3ccccc3s2)cc1` returned an MIC of 54.3 µM (≈ 25 µg/mL).

`c1ccc(-c2c(Sc3nnnn3-c3ccccc3)c(-c3ccc4ccccc4c3)nc3ccccc23)cc1`: the MIC stood at 49.2 µM (≈ 25 µg/mL).

The compound `COc1ccc(-c2nc3ccccc3c(-c3ccccc3)c2Sc2nc3ccccc3s2)cc1` displayed an MIC of over 52.4 µM.

For `Cc1nnc(Sc2c(-c3ccc4ccccc4c3)nc3ccccc3c2-c2ccccc2)s1`, the MIC was determined as 13.5 µM (≈ 6.23 µg/mL).

As for `Cc1nnc(Sc2c(-c3ccccc3)nc3ccccc3c2-c2ccccc2)s1`, the MIC was 30.4 µM (≈ 12.5 µg/mL).

Compound `Cc1ccc(-c2nc3ccccc3c(-c3ccccc3)c2Sc2nnnn2-c2ccccc2)cc1` gave an MIC of 53 µM (≈ 25 µg/mL).

Consider `Clc1ccc(-c2nc3ccccc3c(-c3ccccc3)c2Sc2nnnn2-c2ccccc2)cc1`, for which the MIC was determined as 50.8 µM (≈ 25 µg/mL).

With `c1ccc(-c2ccc(-c3nc4ccccc4c(-c4ccccc4)c3Sc3nc4ccccc4s3)cc2)cc1`, 47.2 µM (≈ 24.7 µg/mL) was the least that counted as inhibitory (MIC). The MIC values of the last two compounds are within 1.5-fold of each other.

Take `Cc1nnc(Sc2c(-c3ccc(Cl)cc3)nc3ccccc3c2-c2ccccc2)s1`: the MIC is 3.5 µM (≈ 1.56 µg/mL).

Regarding `c1ccc(-c2nc3ccccc3c(-c3ccccc3)c2Sc2nc3ccccc3s2)cc1`, the MIC is 55.9 µM (≈ 25 µg/mL).

Compound `c1ccc(-c2c(Sc3nc4ccccc4s3)c(-c3ccc4ccccc4c3)nc3ccccc23)cc1` returned an MIC of 50.3 µM (≈ 25 µg/mL). This MIC and that of the compound before are within 1.5-fold of each other.

The compound `c1ccc(-c2ccc(-c3nc4ccccc4c(-c4ccccc4)c3Sc3nnnn3-c3ccccc3)cc2)cc1` displayed an MIC of 46.8 µM (≈ 25 µg/mL).

On to `CO[C@H]1/C=C/O[C@@]2(C)Oc3c(C)c(O)c4c(O)c(c(/C=N/N5CCN(C)CC5)c(O)c4c3C2=O)NC(=O)/C(C)=C\C=C\[C@H](C)[C@H](O)[C@@H](C)[C@@H](O)[C@@H](C)[C@H](OC(C)=O)[C@@H]1C` [RIFAMPIN], for which the MIC was 0.1 µM (≈ 0.0823 µg/mL).

`Cc1nnc(Sc2c(-c3ccc(-c4ccccc4)cc3)nc3ccccc3c2-c2ccccc2)s1` yielded an MIC of 6.4 µM (≈ 3.12 µg/mL).

The compound `c1ccc(-c2nc3ccccc3c(-c3ccccc3)c2Sc2nnnn2-c2ccccc2)cc1` came in with an MIC of 54.6 µM (≈ 25 µg/mL).

Turning to `Cc1nnc(Sc2c(-c3ccc(Br)cc3)nc3ccccc3c2-c2ccccc2)s1`, it took 3.2 µM (≈ 1.57 µg/mL) to inhibit growth (MIC).

With `Clc1ccc(-c2nc3ccccc3c(-c3ccccc3)c2Sc2nc3ccccc3s2)cc1`, the minimum inhibitory concentration (MIC) was determined as 12.9 µM (≈ 6.21 µg/mL).

The values above are taken from ChEMBL document CHEMBL1828510, “Synthesis of 3-heteroarylthioquinoline derivatives and their in vitro antituberculosis and cytotoxicity studies” (Eur J Med Chem, 2011).
